Many of the other results were omitted from the sample, so hits are more common in it than they were.
Lmaj promast: inhibitors of Leishmania major promastigote growth; Leishmania major promastigotes, resazurin fluorescence viability; actives 9% (n = 200,000); inhibition, % at 10 µM; AID 1063; in the data active = inhibition above about 50%;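 also: promastigotes grown with compound for 44 hours at 28 °C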
S1P4 antagonist: antagonists of human S1P4 receptor; O95977; S1P4-expressing cells, antagonist mode, reporter read-out; inhibition, % at 4.98 µM; actives 0.26% (n = 220,000); in the data active = inhibition above about 29%
S1P4 agonist: agonists of human S1P4 receptor; O95977; S1P4-expressing cell line, agonist reporter assay; activation, % at 4.98 µM; actives 0.35% (n = 220,000); AID 1509; in the data active = activation above about 11%
S1P3 antag: blocks the human S1P3 receptor. Q99500. CHO S1P3 NFAT-BLA reporter, FRET fluorescence, antagonist mode. inhibition, % at 4.98 µM. actives 0.27% (n = 170,000). AID 485;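 active = inhibition above the plate cutoff, the mean inhibition of test wells on that plate plus 3 SD, cut at about 28% in these data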;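 also: cells challenged with S1P at its EC80 of 0.8 µM; blue over green emission ratio from cleaved BLA substrate after 4 h stimulation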
Mdm2 ligase inh: blocks human Mdm2 ubiquitin ligase activity; signal enhancement, % at 5 µM; actives 0.11% (n = 210,000); Q00987; cell-based MDM2 ubiquitination luciferase reporter, 2 h; 0 = plate control, 100 = twice control, blank-subtracted;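 active = signal enhancement of 30% or more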;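 also: luminescence tracks abundance of the self-degrading MDM2-luciferase fusion protein; higher signal means inhibition of MDM2 E3 ligase activity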
Target sequence (Q00987 whole entry, looked up, the tested form may be a part): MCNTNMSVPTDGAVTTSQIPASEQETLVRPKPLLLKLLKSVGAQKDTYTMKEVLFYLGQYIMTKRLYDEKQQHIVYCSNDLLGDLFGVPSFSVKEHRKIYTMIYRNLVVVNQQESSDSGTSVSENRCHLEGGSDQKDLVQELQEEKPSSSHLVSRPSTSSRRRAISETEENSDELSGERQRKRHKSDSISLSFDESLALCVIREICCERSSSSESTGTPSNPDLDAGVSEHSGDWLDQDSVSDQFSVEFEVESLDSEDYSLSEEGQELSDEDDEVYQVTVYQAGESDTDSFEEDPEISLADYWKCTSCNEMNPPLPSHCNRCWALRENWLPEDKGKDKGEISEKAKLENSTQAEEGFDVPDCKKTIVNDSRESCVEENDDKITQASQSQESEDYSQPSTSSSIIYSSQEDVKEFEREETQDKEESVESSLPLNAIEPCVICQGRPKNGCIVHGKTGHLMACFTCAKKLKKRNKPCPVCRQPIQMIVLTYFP
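Assay system: stable mammalian line carrying autodegrading MDM2–luciferase fusion reporter; amount: 2000 cells seeded into each well; buffer or medium: DMEM; benchmarks: plate control and blank wells; signal: luciferase luminescence; timing: 2 h compound exposure at 37 °C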
Of the large screens only hits and unclear results are named; the others gave an inactive call.

CN1C(=O)N(C)C(=O)C(CCc2ccncc2)(Cc2ccc3c(c2)OCO3)C1=O	Lmaj promast 65
COC(=O)c1ccc(CN2CCN(Cc3ccccc3)CC2)cc1	Lmaj promast 93
CC/C(=N\Nc1ccccc1)c1c(O)n(-c2ccc(OC)cc2)c(=O)[nH]c1=O	none (no result: Lmaj promast)
Cc1nn(C2CCOC(C)(C)C2)c2c1C(c1ccc3c(c1)OCO3)SCC(=O)N2 (stereo not drawn)	none (no result: S1P3 antag)
CC(C)COc1ccc(C2(C#N)CC[N+](C)(C)CC2)cc1	none (no result: S1P3 antag)
COc1ccc(OC)c(N2C(=O)NC(=O)/C(=C\c3ccc([N+](=O)[O-])s3)C2=O)c1	Lmaj promast 100
O=C1NC(=O)C(CCc2ccncc2)(Cc2ccc3c(c2)OCO3)C(=O)N1CCc1ccccc1 (stereo not drawn)	Lmaj promast 100 (no result: S1P3 antag)
O=C1NC(=O)C(CCc2ccncc2)(CCc2ccncc2)C(=O)N1CCc1ccc(F)cc1	none
C[n+]1c(-c2ccccc2)cc(-c2ccc(Cl)cc2)cc1-c1ccccc1	Lmaj promast 99
CCN1CCN(c2cc(N3CCCC3)c(F)cc2[N+](=O)[O-])CC1	Lmaj promast 71
CC(=O)N1N=C(c2c(O)n(C)c(=O)n(C)c2=O)CC1c1ccccc1 (stereo not drawn)	none (no result: Lmaj promast)
COc1ccc(S(=O)(=O)N2CC3CC(C2)c2cccc(=O)n2C3)cc1 (stereo not drawn)	none
Fc1ccc(C(OCCN2CCCC2)c2ccc(Br)cc2)cc1 (stereo not drawn)	Lmaj promast 100
CC1CCC(NCCc2ccc3c(c2)OCO3)CC1 (stereo not drawn)	Lmaj promast 93
COc1ccc(C(O)c2ccccc2OP(=O)(N(C)C)N(C)C)cc1 (stereo not drawn)	Lmaj promast 66
O=[N+]([O-])c1cc(F)c(N2CCCC2)cc1Br	none
Fc1ccccc1CNC1CN2CCC1CC2 (stereo not drawn)	none
O=Cc1cn(Cc2ccccc2[N+](=O)[O-])c2ccccc12	Lmaj promast 50
NNC(=O)CN1C(=O)CN=C(c2ccccc2)c2cc(Br)ccc21	none (no result: Lmaj promast)
CC1CCN(C(=O)c2ccc(N3CC4CC(C3)c3cccc(=O)n3C4)c([N+](=O)[O-])c2)CC1 (stereo not drawn)	Lmaj promast 71
Cc1nc2ccc(Cl)cc2c(-c2ccccc2)c1C(=O)O	none
COc1ccc(OC)c(CN2CCN(C(=O)COc3cccc(C)c3)CC2)c1	none
O=c1c2ccccc2nc(-c2ccco2)n1-c1ccc(Br)cc1	none (no result: Lmaj promast)
CCC(C)OC(=O)c1c(N)n(Cc2cccs2)c2nc3ccccc3nc12 (stereo not drawn)	Lmaj promast 91 (no result: S1P3 antag)
COc1ccc(NC(=S)NC(NC(=O)CF)C(Cl)(Cl)Cl)cc1[N+](=O)[O-] (stereo not drawn)	none
O=C(c1cc(C(=O)NCc2ccccc2)c(=O)n(Cc2ccccc2)c1)c1cc(Cl)ccc1O	Lmaj promast 98
CCOc1ccc(N2C(=O)/C(=C\c3cccs3)C(=O)NC2=S)cc1	Lmaj promast 100
CCN1CCN(C(=O)Cc2c(C)n(C(=O)c3ccc(Cl)cc3)c3ccc(OC)cc23)CC1	Lmaj promast 98
CCc1cc2c(N3CCN(C)CC3)ncnc2s1	Lmaj promast 73 (no result: S1P3 antag)
O=C1CN=C(c2ccccc2)c2cc(Br)ccc2N1Cc1cc(=O)n2ccccc2n1	Lmaj promast 82
COc1ccc2c(c1)NP(=S)(Oc1ccccc1)N2 (stereo not drawn)	none (no result: Lmaj promast)
O=c1[nH]c(=O)n(Cc2ccc(F)cc2)c(O)c1/C=N/Nc1ccccc1	none (no result: Lmaj promast)
CSc1ncc(CN2CCCC(C(=O)c3cccc(Cl)c3)C2)cn1 (stereo not drawn)	Lmaj promast 82
CCN1CCN(Cc2ccc(C)cc2)CC1	none
CC1CCN(c2cc(Br)c([N+](=O)[O-])cc2F)CC1	none (no result: Lmaj promast, Mdm2 ligase inh)
Cc1ccccc1C(O)(Cc1ccccc1)C1CN2CCC1CC2 (stereo not drawn)	Lmaj promast 98 (no result: S1P3 antag)
CCc1ccccc1N1C(=O)NC(=O)/C(=C\c2cc(C)n(C)c2C)C1=O	Lmaj promast 54
N=C1c2ccccc2CN1c1ccc(F)c([N+](=O)[O-])c1	none (no result: Lmaj promast)
CC(C)CN1CCN(Cc2c(F)cccc2Cl)CC1CCO (stereo not drawn)	none
c1ccc2c(c1)[nH]c1cnccc12	none (no result: Mdm2 ligase inh)
O=C(COc1ccc2ccccc2c1)N1CCN(CC2CC3C=CC2C3)CC1 (stereo not drawn)	Lmaj promast 58 (no result: S1P3 antag)
Cc1ccc2c(c1)C1CN(C)CCC1N2C(=O)Cc1cccs1 (stereo not drawn)	none
O=C(c1cccc(Cl)c1)C1CCCN(Cc2cccc3cnccc23)C1 (stereo not drawn)	Lmaj promast 95
CN1CCN(c2c(C#N)c(C(F)(F)F)nn2C)CC1	none

Screens from PubChem.
